Key:
[1] = biological target: Type-2 angiotensin II receptor (Bos taurus, UniProt G5E6F7); assay: Binding affinity towards Angiotensin II type 2 receptor in bovine cerebellar cortical membranes; Inactive
Rattus norvegicus [2] = assay: Time duration was determined from onset of the action till no response after […] administration of 1 mg/kg in anesthetized, ganglion blocked, A II- infused rat; type: functional
Rattus norvegicus [3] = assay: Time duration was determined from onset of the action till no response after (i.v.) administration of 1 mg/kg in anesthetized, ganglion blocked, A II- infused rat; type: functional; details: route intravenous
In short: (§1)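 Male Sprague-Dawley rats (300–400 g) were anesthetized with urethane (1.25 g/kg im) and ganglion-blocked with pentolinium (0.1 mg/kg/min), with carotid BP recorded at 37 °C. After three reproducible A II challenges (100 ng/kg iv, every 10 min), compound was given iv 5 min before the next challenge. Challenges continued until the response returned near basal, with one dose per animal. Vehicle was 1% DMSO/stoichiometric NaOH or 0.5% methocel.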

[4] = biological target: T1, Angiotensin II receptor (AT-1) type-1 (Rattus norvegicus, UniProt P29089+P25095); assay: Displacement of [3H]angiotensin II from Angiotensin II type 1 receptor in rat adrenal cortical membrane; type: cell membranes
T1 sequence (P29089 whole entry): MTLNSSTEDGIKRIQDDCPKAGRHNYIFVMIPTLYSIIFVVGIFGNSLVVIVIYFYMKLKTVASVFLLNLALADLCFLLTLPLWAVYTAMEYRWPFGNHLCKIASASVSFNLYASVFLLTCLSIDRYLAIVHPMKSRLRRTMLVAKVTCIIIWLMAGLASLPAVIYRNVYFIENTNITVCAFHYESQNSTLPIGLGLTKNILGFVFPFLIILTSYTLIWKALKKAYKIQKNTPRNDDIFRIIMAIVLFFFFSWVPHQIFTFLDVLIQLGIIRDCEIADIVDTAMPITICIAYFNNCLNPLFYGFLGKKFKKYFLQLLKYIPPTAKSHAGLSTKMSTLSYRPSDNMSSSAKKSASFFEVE
T1 sequence (P25095 whole entry): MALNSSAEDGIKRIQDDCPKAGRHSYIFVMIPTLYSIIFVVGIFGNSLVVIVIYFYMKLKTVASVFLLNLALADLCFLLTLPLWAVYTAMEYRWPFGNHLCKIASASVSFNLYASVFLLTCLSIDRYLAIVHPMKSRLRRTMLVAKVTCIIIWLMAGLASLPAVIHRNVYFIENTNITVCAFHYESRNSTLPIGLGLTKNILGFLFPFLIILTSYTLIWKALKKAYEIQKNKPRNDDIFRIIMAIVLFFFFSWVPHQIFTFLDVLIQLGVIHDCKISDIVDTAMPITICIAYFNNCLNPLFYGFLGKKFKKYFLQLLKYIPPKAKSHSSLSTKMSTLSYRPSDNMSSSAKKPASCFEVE

[5] = biological target: T2, Angiotensin II receptor (Rattus norvegicus) (UniProt P29089+P25095+P35351); assay: Effect on pressure response to angiotensin II receptor (AII) after (i.v.) administration of 1 mg/kg in anesthetized, ganglion blocked, A II- infused rat was determined in vivo; type: functional, organism-based; parameters: dose 1 mg/kg; details: at 1 mg/kg; in short: as §1
[6] = biological target: T2, Angiotensin II receptor (Rattus norvegicus); assay: Effect on pressure response to angiotensin II receptor (AII) after (i.v.) administration of 1 mg/kg in anesthetized, ganglion blocked, AII-infused rat in vivo; type: functional, organism-based; parameters: dose 1 mg/kg
In short: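 After three reproducible A II challenges (100 ng/kg iv, every 10 min), compound was given iv 5 min before the next challenge. Challenges continued until the response returned near basal, with one dose per animal. Vehicle was 1% DMSO/stoichiometric NaOH or 0.5% methocel.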

[7] = biological target: T2, Angiotensin II receptor (Rattus norvegicus); assay: Effect on pressure response to angiotensin II receptor (AII) after […] administration of 1 mg/kg in anesthetized, ganglion blocked, A II- infused rat was determined in vivo; type: functional, organism-based; parameters: dose 1 mg/kg
In short: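 Compound was given intraduodenally, one dose per animal, in 1% DMSO/stoichiometric NaOH or 0.5% methocel. Inhibition was read 30 min after dosing; the 1 mg/kg duration is the time from onset until inhibition was no longer significant.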

Rattus norvegicus [8] = assay: ime duration was determined from onset of the action till no response after […] in anesthetized, ganglion blocked, A II- infused rat; type: functional
Rattus norvegicus [9] = assay: Time from onset of the action at a dose of 1 mg/kg until significant inhibition of pressure response is no longer observed in anesthetized, ganglion blocked, A II- infused rat after […] administration; type: functional

T2 sequence (P35351 whole entry, looked up, one chain of several, the tested form may be a part): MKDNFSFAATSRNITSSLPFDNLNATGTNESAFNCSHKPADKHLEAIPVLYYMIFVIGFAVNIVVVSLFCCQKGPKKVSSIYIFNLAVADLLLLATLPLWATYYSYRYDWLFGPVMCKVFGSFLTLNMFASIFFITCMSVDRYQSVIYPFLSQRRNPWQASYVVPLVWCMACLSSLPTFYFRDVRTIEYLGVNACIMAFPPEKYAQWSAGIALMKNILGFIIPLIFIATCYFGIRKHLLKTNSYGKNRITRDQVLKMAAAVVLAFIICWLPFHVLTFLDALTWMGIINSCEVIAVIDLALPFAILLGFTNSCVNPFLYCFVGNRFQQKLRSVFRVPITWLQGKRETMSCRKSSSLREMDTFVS

CCCCc1nc(C)n(Cc2sccc2C(=O)O)c(=O)c1Cc1ccc(-c2ccccc2-c2nnn[nH]2)cc1
Ki [1]: > 4 µM

CCCCc1nc(C)n(Cc2cccs2)c(=O)c1Cc1ccc(-c2ccccc2-c2nnn[nH]2)cc1
Ki [1]: > 4 µM
Duration (Rattus norvegicus [2]): 60 min
Duration (Rattus norvegicus [3]): 55 min

CCCCc1nc(C)cc(=O)n1Cc1ccc(-c2ccccc2C(=O)O)cc1
Ki [1]: > 4 µM
Ki [4]: 0.263 µM
Duration (Rattus norvegicus [3]): 15 min
inhibition [5]: 34%

CCCCc1nc(C)nc(O)c1Cc1ccc(-c2ccccc2-c2nn[nH]n2)cc1
Ki [4]: 0.003 µM
Duration (Rattus norvegicus [3]): 55 min
inhibition [5]: 87%

CCCCc1nc(C)n(Cc2ccccc2C(=O)O)c(=O)c1Cc1ccc(-c2ccccc2C(=O)O)cc1
Ki [1]: > 4 µM
Ki [4]: 0.401 µM
Duration (Rattus norvegicus [3]): 15 min
inhibition [5]: 46%

CCCCc1nc(C)n(Cc2ccccc2)c(=O)c1Cc1ccc(-c2ccccc2-c2nnn[nH]2)cc1
Ki [1]: > 4 µM

CCCCc1nc(C)n(Cc2occc2C(=O)OC)c(=O)c1Cc1ccc(-c2ccccc2-c2nnn[nH]2)cc1
Ki [1]: > 4 µM

CCCCc1nc(C)n(Cc2occc2C(=O)OC)c(=O)c1Cc1ccc(-c2ccccc2-c2nn[nH]n2)cc1
Ki [4]: 0.00058 µM
Duration (Rattus norvegicus [2]): >120 min
ED50 [6]: 0.3 mg/kg
ED50 [7]: 1.44 mg/kg
Duration (Rattus norvegicus [3]): 65 min

CCCCc1nc(C)n(Cc2occc2C(=O)O)c(=O)c1Cc1ccc(-c2ccccc2C(=O)O)cc1
Ki [1]: > 4 µM
Ki [4]: 0.264 µM
ED50 [6]: 0.85 mg/kg
Duration (Rattus norvegicus [3]): 25 min

CCCCc1nc(C)n(Cc2ccccc2)c(=O)c1Cc1ccc(-c2ccccc2-c2nn[nH]n2)cc1
Ki [4]: 0.003 µM
Duration (Rattus norvegicus [2]): 60 min
ED50 [6]: 1.07 mg/kg
ED50 [7]: > 10 mg/kg
Duration (Rattus norvegicus [3]): 45 min

CCCCc1nc(C)n(Cc2sccc2C(=O)OC)c(=O)c1Cc1ccc(-c2ccccc2-c2nnn[nH]2)cc1
Ki [1]: > 4 µM
Duration (Rattus norvegicus [2]): >120 min
Duration (Rattus norvegicus [3]): 65 min

CCCCc1nc(Cl)c(CO)n1Cc1ccc(-c2ccccc2-c2nnn[nH]2)cc1 [LOSARTAN]
Duration (Rattus norvegicus [2]): 120 min
ED50 [6]: 0.32 mg/kg
ED50 [7]: 3.7 mg/kg
Duration (Rattus norvegicus [3]): 55 min

CCCCc1ncn(Cc2cccs2)c(=O)c1Cc1ccc(-c2ccccc2C(=O)O)cc1
Ki [1]: > 4 µM
Ki [4]: 0.06 µM
Duration (Rattus norvegicus [3]): 15 min
inhibition [5]: 23%

CCCCc1nc(C)n(Cc2occc2C(=O)O)c(=O)c1Cc1ccc(-c2ccccc2-c2nn[nH]n2)cc1
Ki [1]: > 4 µM
Ki [4]: 0.016 µM
Duration (Rattus norvegicus [2]): 75 min
ED50 [6]: 0.43 mg/kg
ED50 [7]: 14.5 mg/kg
Duration (Rattus norvegicus [3]): 45 min

CCCCc1nc(C)nc(O)c1Cc1ccc(-c2ccccc2C(=O)O)cc1
Ki [1]: > 4 µM
Ki [4]: 0.113 µM
Duration (Rattus norvegicus [3]): 35 min
inhibition [5]: 53%

CCCCc1nc(C)[nH]c(=O)c1Cc1ccc(-c2ccccc2-c2nnn[nH]2)cc1
Ki [1]: > 4 µM

CCCCc1nc(C)n(Cc2sccc2C(=O)O)c(=O)c1Cc1ccc(-c2ccccc2-c2nn[nH]n2)cc1
Ki [4]: 0.014 µM
Duration (Rattus norvegicus [8]): >120 min
ED50 [6]: 0.45 mg/kg
ED50 [7]: 7.24 mg/kg
Duration (Rattus norvegicus [3]): 55 min

CCCCc1nc(C)n(Cc2ccsc2C(=O)OC)c(=O)c1Cc1ccc(-c2ccccc2-c2nn[nH]n2)cc1
Ki [1]: > 4 µM
Ki [4]: 0.0021 µM
Duration (Rattus norvegicus [2]): >120 min
ED50 [6]: 0.54 mg/kg
ED50 [7]: 2.67 mg/kg
Duration (Rattus norvegicus [3]): 65 min

CCCCc1nc(Cl)c(CO)n1Cc1ccc(-c2ccccc2C(=O)O)cc1
Duration (Rattus norvegicus [3]): 25 min
inhibition [5]: 48%

CCCCc1ncn(Cc2ccc(C(=O)O)cc2)c(=O)c1Cc1ccc(-c2ccccc2C(=O)O)cc1
Ki [1]: > 4 µM
Duration (Rattus norvegicus [3]): 25 min
inhibition [5]: 46%

CCCCc1ncnc(O)c1Cc1ccc(-c2ccccc2C(=O)O)cc1
Ki [1]: > 4 µM
Ki [4]: 0.148 µM
Duration (Rattus norvegicus [3]): 35 min
inhibition [5]: 50%

CCCCc1nccc(=O)n1Cc1ccc(-c2ccccc2C(=O)O)cc1
Ki [1]: > 4 µM
Ki [4]: 1.097 µM
Duration (Rattus norvegicus [3]): 35 min
inhibition [5]: 42%

CCCCc1ncn(Cc2ccccc2C(=O)O)c(=O)c1Cc1ccc(-c2ccccc2C(=O)O)cc1
Ki [1]: > 4 µM
Ki [4]: 0.379 µM
Duration (Rattus norvegicus [3]): 25 min
inhibition [5]: 43%

CCCCc1nc(C)n(Cc2ccccc2C(=O)O)c(=O)c1Cc1ccc(-c2ccccc2-c2nn[nH]n2)cc1
Ki [1]: > 4 µM
Ki [4]: 0.018 µM
Duration (Rattus norvegicus [9]): >120 min
ED50 [6]: 0.31 mg/kg
ED50 [7]: 4.2 mg/kg
Duration (Rattus norvegicus [3]): 65 min

CCCCc1nc(C)n(Cc2sccc2C(=O)O)c(=O)c1Cc1ccc(-c2ccccc2C(=O)O)cc1
Ki [1]: > 4 µM
Ki [4]: 0.181 µM
Duration (Rattus norvegicus [3]): 15 min
inhibition [5]: 33%

CCCCc1ncn(Cc2ccccc2)c(=O)c1Cc1ccc(-c2ccccc2C(=O)O)cc1
Ki [1]: > 4 µM
Ki [4]: 0.04 µM
Duration (Rattus norvegicus [3]): 25 min
inhibition [5]: 39%
